Data from ChEMBL document CHEMBL1142155, “Human beta-defensins kill Candida albicans in an energy-dependent and salt-sensitive manner without causing membrane disruption” (2007).
Calls of active or inactive are those of the source. The rule behind the calls is not given here.

How the values were obtained:
Candida albicans [1] = assay: Induction of ATP efflux in Candida albicans CAF4-2 at 1 uM; type: functional, organism-based
Procedure, shortened: (§1)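 10⁴ C. albicans cells given 31 μM Hst 5 or 1 μM hBD-3, with or without 2 h pretreatment in 1 mM NaN₃. Extracellular ATP read by luminometry at 0, 5, 15, 30, 45 and 60 min. Values come from per-experiment ATP standard curves, as pmol ATP per 10⁴ cells.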

Candida albicans [2] = assay: Induction of membrane permeabilization in Candida albicans assessed as calcein release at 0.8 uM after 90 min; type: functional
Procedure, shortened: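 Early-stationary yeast washed in 10 mM NaPB, loaded at 10⁷/ml with 5 μM (final) calcein-AM for 2 h at room temperature, then washed four times; 10⁶ cells given 0.8 μM hBD-3 or 32 μM Hst 5. Fluorescence (ex 485/em 530 nm) read every 5 min for 90 min. Percent release = (I_r − I_bkg)/(I_int − I_bkg) × 100, where I_int comes from boiling 10 min. Mean ± SD of three experiments.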

Candida albicans [3] = assay: Induction of ATP efflux in Candida albicans CAF4-2 at 1 uM in presence of 1 mM sodium azide; type: functional, organism-based; procedure, shortened: as §1

CC[C@H](C)C(NC(=O)CN)C(=O)N[C@H](C(=O)N[C@@H](CC(N)=O)C(=O)N[C@H](C(=O)N[C@@H](CC(C)C)C(=O)N[C@@H](CCC(N)=O)C(=O)N[C@@H](CCCCN)C(=O)N[C@@H](Cc1ccc(O)cc1)C(=O)N[C@@H](Cc1ccc(O)cc1)C(=O)N[C@@H](CS)C(=O)N[C@@H](CCCNC(=N)N)C(=O)N[C@H](C(=O)N[C@@H](CCCNC(=N)N)C(=O)NCC(=O)NCC(=O)N[C@@H](CCCNC(=N)N)C(=O)N[C@@H](CS)C(=O)N[C@@H](C)C(=O)N[C@H](C(=O)N[C@@H](CC(C)C)C(=O)N[C@@H](CO)C(=O)N[C@@H](CS)C(=O)N[C@@H](CC(C)C)C(=O)N1CCC[C@H]1C(=O)N[C@@H](CCCCN)C(=O)N[C@@H](CCC(=O)O)C(=O)N[C@@H](CCC(=O)O)C(=O)N[C@@H](CCC(N)=O)C(=O)N[C@H](C(=O)NCC(=O)N[C@@H](CCCCN)C(=O)N[C@@H](CS)C(=O)N[C@@H](CO)C(=O)N[C@H](C(=O)N[C@@H](CCCNC(=N)N)C(=O)NCC(=O)N[C@@H](CCCNC(=N)N)C(=O)N[C@@H](CCCCN)C(=O)N[C@@H](CS)C(=O)N[C@@H](CS)C(=O)N[C@@H](CCCNC(=N)N)C(=O)N[C@@H](CCCNC(=N)N)C(=O)N[C@@H](CCCCN)C(=O)N[C@@H](CCCCN)C(=O)O)[C@@H](C)O)[C@@H](C)CC)C(C)C)C(C)C)[C@@H](C)O)[C@@H](C)CC (stereo partly drawn)
Activity (Candida albicans [1]): Active
Activity (Candida albicans [2]): 24.2%
Activity (Candida albicans [3]): inactive
